Compound activity as filed in PubChem.
Apaf1 activ: human Apaf-1 activation; O14727; Apaf-1 apoptosome caspase-3 activation, DEVD-Rh110 fluorescence; stronger effect = lower value; activity change, negative = activation, % at 20 µM; 330,000 tested, 0.31% active; AID 489031;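 active = activity change at or below -40% at 20 µM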
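Assay system – biochemical Apaf-1 apoptosome reconstitution · Medium – 20 mM HEPES buffer, pH 7.5, containing CHAPS and BSA · Incubation – 30 min preincubation, 50 min reaction, room temperature · Measured by – Caspase-3-released Rh110 fluorescence, 540 nm emission, 480 nm excitation · Read-out – Caspase-3 cleavage activity downstream of Apaf-1 activation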
Rh110 act interf: Rh110 signal interference in Apaf-1 activator counter-screen. shares compounds with Apaf1 activ. fluorescence interference (activity change), % at 20 µM, hits read low. 980 tested, under 10 active. Rh110 fluorescence interference, quenched caspase reaction, Ex480/Em540;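 active = mean activity change at or below -40% when tested at 20 µM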
Apaf-1 act conf: Apaf-1 (human) activation, single-dose confirmed; shares compounds with Apaf1 activ; reconstituted apoptosome caspase-3 activity, DEVD-Rh110 fluorescence; stronger effect = lower value; activity change, negative = activation, % at 20 µM; 980 tested, 5% active; AID 504617;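 active = mean activity change at or below -40%, meaning activation of 40% or more, at 20 µM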
Numbers without * were called inactive; . = no result given. Not all results are given here.

SMILES	Apaf1 activ	Rh110 act interf	Apaf-1 act conf
Cc1ccc(OCC(=O)N/N=C\c2c(C)n(C)c3ccccc23)c([N+](=O)[O-])c1	42	.	.
C[C@H](CO)N1C[C@H](C)[C@@H](CN(C)Cc2ccc(Cl)c(Cl)c2)Oc2c(NC(=O)Cc3ccccc3)cccc2C1=O	44	.	.
C[C@@H](CSc1ccc(Br)cc1)CN1CC[C@H](NC(=O)OCc2ccccc2)CCC1=O	40	.	.
N#C/C(=C/c1ccc(N2CCOCC2)o1)c1ccc(Br)cc1	-109*	-2	19
O=C1C=C(c2ccc(OC(F)(F)F)cc2)C[C@@H](c2ccc(F)cc2)C1	54	.	.
CCCN(CC(=O)Nc1ccccc1C)C(=O)C1CC(=O)N(c2ccccc2C(C)CC)C1 (stereo not drawn)	48	.	.
Cc1cccc(CC(=O)NCCn2c(C)cc3ccccc32)c1	41	.	.
COc1ccc2nc(NC(=O)c3sc4nc(C)cc(C)c4c3N)sc2c1	-41*	-3	10
Cc1[nH][nH]c(=O)c1C(c1c(C)[nH][nH]c1=O)c1cn(Cc2cccc3ccccc23)c2ccccc12	95	.	.
COc1ccc(CN2C(=O)Cc3c2nc(N)c2c(N)nc(N4CCCCC4)c(C#N)c32)cc1	51	.	.
O=C(CCS(=O)(=O)c1ccc(Br)cc1)N1CCCCCC1	-283*	.	.
COc1ccc(CN2C(=O)Cc3c2nc(N)c2c(N)nc(N4CCOCC4)c(C#N)c32)cc1	86	.	.
CCn1cc(C(=O)NCCCOC)c(=O)c2cc(S(=O)(=O)N(C)C)ccc21	-303*	-5	8
CN(CCO)c1nc(N)c2c(N)nc3c(c2c1C#N)CC(=O)N3Cc1cccs1	77	.	.
O=C(Nc1ccccc1)Nc1ccc(O)c2ccccc12	44	.	.
CC(=O)c1cc(F)c(N2CCN(CCC#N)CC2)cc1C	-456*	9	13
CN1CCc2c(C#N)c(N3CCCCC3)nc(NCc3ccccc3)c2C1	52	.	.
COc1ccc(C(=O)NCC23C=CC(O2)C2C(=O)N(Cc4ccccc4)C(=O)C23)cc1 (stereo not drawn)	-75*	-1	15
O=C1C(NS(=O)(=O)c2cccs2)=C(N2CCN(c3cccc(C(F)(F)F)c3)CC2)C(=O)c2ccccc21	48	.	.
CC1CCN(C(=O)CSc2nnc(Cn3c(=O)sc4ccccc43)n2C)CC1	43	.	.
[O-][n+]1cccc2c(Br)cc(Br)c(O)c21	73	.	.
CC(C)[C@H](CN1CCC[C@H]1CN1C(N)=NC[C@@H]1Cc1ccccc1)N1C[C@@H](Cc2ccccc2)N(CCc2ccc(Cl)c(Cl)c2)C1=N	82	.	.
C=C[C@@H]1CN2CCC1C[C@@H]2[C@@H](O)c1ccnc2ccc(OC)cc12 (stereo partly drawn)	1	.	.
OCCNC(=S)Nc1ccc2nsnc2c1	97	.	.
CN(CC(=O)Nc1ccccc1N1CCOCC1)CC(=O)Nc1ccc(F)c(F)c1F	-72*	8	12
SMILES	Apaf1 activ	Rh110 act interf	Apaf-1 act conf
CN1CCN(S(=O)(=O)c2cccc(C(=O)Nc3cc(C(F)(F)F)ccc3N3CCCCC3)c2)CC1	40	.	.
Oc1c(Br)cc(Br)cc1C=Nc1cccc2ncccc12	97	.	.
CC(C)N(C(=O)[C@H]1C[C@H](CC(=O)NCCC2=CCCCC2)C(=O)N2CCc3c([nH]c4ccc(Cl)cc34)[C@]12C)C(C)C	44	.	.
COc1ccc(-c2oc3ccc(-c4cc(OC)c(OC)c(OC)c4)cc3c2-c2ccc(OC)cc2)cc1	-211*	6	1
O=C(C[C@H]1C[C@H](C(=O)N2CCCCC2)[C@@]2(CCc3ccccc3)c3[nH]c4cc(-c5ccco5)ccc4c3CCN2C1=O)NCCN1CCOCC1	48	.	.
CCCN1CCN(C(=O)C2CCN(S(=O)(=O)c3c(C)noc3/C=C/c3ccc(C)cc3)CC2)CC1	61	.	.
CCN1/C(=C/C=C/C=C/c2sc3ccccc3[n+]2CC)Sc2ccccc21	80	.	.
COc1ccc(Cl)cc1C(=O)OCC(=O)NC1CCCC(C)C1C (stereo not drawn)	-41*	12	15
O=C(N/N=C\c1ccc(-c2ccccc2[N+](=O)[O-])o1)C1COc2ccccc2O1 (stereo not drawn)	79	.	.
CC(C(O)c1ccc(O)cc1)N1CCC(Cc2ccccc2)CC1 (stereo not drawn)	2	.	.
COc1cc([N+](=O)[O-])cc(/C=N/NC(=O)C(C)Nc2cccc3ccccc23)c1O (stereo not drawn)	93	.	.
CCCCCCC(=O)Nc1nc(C)c(-c2csc(Nc3cc(OC)ccc3OC)n2)s1	49	.	.
O=C(NC1CC2CCCC(C1)N2S(=O)(=O)c1ccccc1)c1ccco1 (stereo not drawn)	42	.	.
O=C(CSc1ccc2c(c1)OCCO2)Nc1ccc2c(c1)OCO2	-578*	10	11
CCOc1ccc(OCc2ccc(C(=O)Nc3cccnc3)cc2)cc1	-51*	2	6
O=c1[nH]c(N2CCOCC2)cc2ccccc12	93	.	.
c1cc2c3c(cccc3c1)NC1(CCCCCC1)N2	49	.	.
O=C1C(=O)c2ccc(-c3ccccc3)cc2-c2ccccc21	98	.	.
C[C@@H](CN1CCC[C@H]1CN1C(N)=NC[C@@H]1Cc1ccccc1)N1C[C@@H](Cc2ccccc2)N(CCc2ccc(Cl)c(Cl)c2)C1=N	74	.	.
COCCN(Cc1ccccc1)C(=O)c1cccc(S(=O)(=O)N2CCN(c3ccccc3)CC2)c1	43	.	.
CC(N=Cc1cccc(O)c1O)c1ccccc1 (stereo not drawn)	71	.	.
CCOc1ccc(S(=O)(=O)N2CCCCC2)cc1NC(=O)C1=COCCO1	-131*	18	19
Cc1ccc(C(=O)c2c3ccc(N)cc3nn2CCC(N)=O)cc1	82	.	.
O=C(Nc1nc2c(Cl)cccc2s1)c1ccc([N+](=O)[O-])o1	-120*	.	.
CN(C)/C=C/C(=O)c1ccc(S(=O)(=O)c2ccccc2)cc1	-61*	-2	6
SMILES	Apaf1 activ	Rh110 act interf	Apaf-1 act conf
COc1ccc(C[C@H]2CN3C(=NC[C@@H]3Cc3ccccc3)N2CCNC(=O)CCC2CCCCC2)cc1	52	.	.
C#CCOCCOCCOCCNc1nc(N2CCN(C(=O)CCCCCCCCCCNC(=O)[C@H](CO)n3cc(CCCCCN)nn3)CC2)nc(N2CCN(C(=O)CCCCCCCCCCNC(=O)[C@H](CCCN=C(N)N)n3cc(C[C@@H](C)CC)nn3)CC2)n1	61	.	.
CCN(CC)c1ccc(N=Cc2ccccc2[N+](=O)[O-])cc1	62	.	.
COc1ccc(-c2cnc(OC(C)(C)C)nc2OC(C)(C)C)cc1OC	-265*	15	14
CC(C)=NOc1nc(N(C)C)nc(N(C)C)n1	-76*	3	1
CCCCn1c(NC(=O)c2ccccc2Cl)c(C#N)c2nc3ccccc3nc21	93	.	.
CCOc1ccc2[nH]c(=O)c(CN(CC3CCCN3CC)C(=O)NCc3ccccc3)cc2c1 (stereo not drawn)	-137*	0	9
CC(=O)Nc1ccc(S(=O)(=O)NC2=C(N3CCN(c4ccc(F)cc4)CC3)C(=O)c3ccccc3C2=O)cc1	64	.	.
